Test results as given in ChEMBL document CHEMBL4145521, “Regioselective synthesis of 3,4-diaryl-5-unsubstituted isoxazoles, analogues of natural cytostatic combretastatin A4” (Eur J Med Chem, 2018).

Legend:
Assay type in all cases: functional
SN12C [1] = assay: Cytotoxicity against human SN12C cells assessed as cell growth at 100 uM incubated for 48 hrs by sulforhodamine B assay relative to control; conditions: read-out: Activity
M14 = assay: Cytotoxicity against human M14 cells assessed as cell growth at 10 uM incubated for 48 hrs by sulforhodamine B assay relative to control; conditions: M14, 48 h, read-out: Activity
IGROV-1 = assay: Cytotoxicity against human IGROV1 cells incubated for 48 hrs by sulforhodamine B assay; conditions: IGROV-1, 48 h
Malme-3M [2] = assay: Cytotoxicity against human MALME-3M cells assessed as cell growth at 10 uM incubated for 48 hrs by sulforhodamine B assay relative to control; conditions: read-out: Activity
A498 = assay: Cytotoxicity against human A498 cells assessed as cell growth at 1 uM incubated for 48 hrs by sulforhodamine B assay relative to control; conditions: A498, 48 h, read-out: Activity
HT-29 = assay: Cytotoxicity against human HT-29 cells incubated for 48 hrs by sulforhodamine B assay; conditions: HT-29, 48 h
HOP-62 = assay: Cytotoxicity against human HOP62 cells incubated for 48 hrs by sulforhodamine B assay; conditions: HOP-62, 48 h
Paracentrotus lividus = assay: Antimitotic activity against Paracentrotus lividus embryo assessed as embryo spinning after 15 mins to 20 hrs by light microscopy
How it was run: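 Free-swimming blastulae from the same culture were used just after hatching (8–10 h post-fertilization). They were kept in filtered seawater at room temperature and exposed to 2-fold decreasing concentrations. Spinning at the well bottom instead of forward swimming was monitored from 15 min to 20 h under light microscopy. The effective threshold concentration was recorded from duplicates.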

Hs-578T = assay: Cytotoxicity against human Hs 578T cells assessed as cell growth at 100 uM incubated for 48 hrs by sulforhodamine B assay relative to control; conditions: read-out: Activity
SF-295 = assay: Cytotoxicity against human SF295 cells assessed as cell growth at 0.01 uM incubated for 48 hrs by sulforhodamine B assay relative to control; conditions: SF-295, 48 h, read-out: Activity
SK-OV-3 [3] = assay: Cytotoxicity against human SKOV3 cells assessed as cell growth at 0.1 uM incubated for 48 hrs by sulforhodamine B assay relative to control; conditions: SK-OV-3, 48 h, read-out: Activity
SN12C [4] = assay: Cytotoxicity against human SN12C cells assessed as cell growth at 10 uM incubated for 48 hrs by sulforhodamine B assay relative to control; conditions: read-out: Activity
A549 = assay: Cytotoxicity against human A549/ATCC cells assessed as cell growth at 100 uM incubated for 48 hrs by sulforhodamine B assay relative to control; conditions: A549, 48 h, read-out: Activity
OVCAR-4 = assay: Cytotoxicity against human OVCAR4 cells assessed as cell growth at 100 uM incubated for 48 hrs by sulforhodamine B assay relative to control; conditions: OVCAR-4, 48 h, read-out: Activity
NCI-H460 = assay: Cytotoxicity against human NCI-H460 cells assessed as cell growth at 0.1 uM incubated for 48 hrs by sulforhodamine B assay relative to control; conditions: NCI-H460, 48 h, read-out: Activity
ACHN = assay: Cytotoxicity against human ACHN cells assessed as cell growth at 10 uM incubated for 48 hrs by sulforhodamine B assay relative to control; conditions: read-out: Activity
SK-OV-3 [5] = assay: Cytotoxicity against human SKOV3 cells assessed as cell growth at 100 uM incubated for 48 hrs by sulforhodamine B assay relative to control; conditions: SK-OV-3, 48 h, read-out: Activity
KM12 = assay: Cytotoxicity against human KM12 cells assessed as cell growth at 0.01 uM incubated for 48 hrs by sulforhodamine B assay relative to control; conditions: KM12, 48 h, read-out: Activity
COLO 205 [6] = assay: Cytotoxicity against human COLO205 cells assessed as cell growth at 1 uM incubated for 48 hrs by sulforhodamine B assay relative to control; conditions: COLO 205, 48 h, read-out: Activity
SR = assay: Cytotoxicity against human SR cells assessed as cell growth at 0.01 uM incubated for 48 hrs by sulforhodamine B assay relative to control; conditions: read-out: Activity
SW-620 = assay: Cytotoxicity against human SW620 cells assessed as cell growth at 0.1 uM incubated for 48 hrs by sulforhodamine B assay relative to control; conditions: SW-620, 48 h, read-out: Activity
MDA-MB-231 = assay: Cytotoxicity against human MDA-MB-231 cells assessed as cell growth at 1 uM incubated for 48 hrs by sulforhodamine B assay relative to control; conditions: MDA-MB-231, 48 h, read-out: Activity
EKVX = assay: Cytotoxicity against human EKVX cells assessed as cell growth at 0.1 uM incubated for 48 hrs by sulforhodamine B assay relative to control; conditions: read-out: Activity
SN12C [7] = assay: Cytotoxicity against human SN12C cells assessed as cell growth at 0.1 uM incubated for 48 hrs by sulforhodamine B assay relative to control; conditions: read-out: Activity
NCI-H522 [8] = assay: Cytotoxicity against human NCI-H522 cells assessed as cell growth at 10 uM incubated for 48 hrs by sulforhodamine B assay relative to control; conditions: NCI-H522, 48 h, read-out: Activity
SNB-19 = assay: Cytotoxicity against human SNB19 cells assessed as cell growth at 1 uM incubated for 48 hrs by sulforhodamine B assay relative to control; conditions: SNB-19, 48 h, read-out: Activity
SN12C [9] = assay: Cytotoxicity against human SN12C cells assessed as cell growth at 1 uM incubated for 48 hrs by sulforhodamine B assay relative to control; conditions: read-out: Activity
NCI-H522 [10] = assay: Cytotoxicity against human NCI-H522 cells assessed as cell growth at 1 uM incubated for 48 hrs by sulforhodamine B assay relative to control; conditions: NCI-H522, 48 h, read-out: Activity
Malme-3M [11] = assay: Cytotoxicity against human MALME-3M cells incubated for 48 hrs by sulforhodamine B assay
COLO 205 [12] = assay: Cytotoxicity against human COLO205 cells incubated for 48 hrs by sulforhodamine B assay; conditions: COLO 205, 48 h
MDA-MB-435 = assay: Cytotoxicity against human MDA-MB-435 cells incubated for 48 hrs by sulforhodamine B assay; conditions: MDA-MB-435, 48 h
[13] = read-out: LC50 (the source's name)
[14] = read-out: pLC50 (the source's name) (converted)

COc1ccc(-c2nocc2-c2cc(OC)c(OC)c(OC)c2)cc1
growth at 100 µM (SN12C [1]): -1%
growth at 10 µM (M14): 13%
GI50 (IGROV-1; read-out: GI50): 0.346 µM
CC50 (IGROV-1; [13]): > 100 µM
TGI (IGROV-1; read-out: TGI): > 100 µM
GI50 (IGROV-1; read-out: pGI50 (converted)): 0.347 µM
CC50 (IGROV-1; [14]): > 100 µM
TGI (IGROV-1; read-out: pTGI): > 100 µM
growth at 10 µM (Malme-3M [2]): 60%
growth at 1 µM (A498): -3%
GI50 (HT-29; read-out: GI50): 0.0365 µM
LC50 (HT-29; read-out: LC50): > 100 µM
TGI (HT-29; read-out: TGI): 12 µM
GI50 (HT-29; read-out: pGI50 (converted)): 0.0363 µM
LC50 (HT-29; read-out: pLC50 (converted)): > 100 µM
TGI (HT-29; read-out: pTGI (converted)): 12 µM
GI50 (HOP-62; read-out: GI50): 0.259 µM
LC50 (HOP-62; read-out: LC50): > 100 µM
TGI (HOP-62; read-out: TGI): > 100 µM
GI50 (HOP-62; read-out: pGI50 (converted)): 0.257 µM
LC50 (HOP-62; read-out: pLC50 (converted)): > 100 µM
TGI (HOP-62; read-out: pTGI): > 100 µM
EC (Paracentrotus lividus): 1 µM
growth at 100 µM (Hs-578T): 10%
growth at 0.01 µM (SF-295): 84%
growth at 0.1 µM (SK-OV-3 [3]): 60%
growth at 10 µM (SN12C [4]): 34%
growth at 100 µM (A549): 6%
growth at 100 µM (OVCAR-4): 15%
growth at 0.1 µM (NCI-H460): 30%
growth at 10 µM (ACHN): 29%
growth at 100 µM (SK-OV-3 [5]): 5%
growth at 0.01 µM (KM12): 92%
growth at 1 µM (COLO 205 [6]): 11%
growth at 0.01 µM (SR): 99%
growth at 0.1 µM (SW-620): 32%
growth at 1 µM (MDA-MB-231): 38%
growth at 0.1 µM (EKVX): 49%
growth at 0.1 µM (SN12C [7]): 88%
growth at 10 µM (NCI-H522 [8]): -6%
growth at 1 µM (SNB-19): 36%
growth at 1 µM (SN12C [9]): 47%
growth at 1 µM (NCI-H522 [10]): -39%
LC50 (concentration killing 50% of cells) (Malme-3M [11]; read-out: LC50): > 100 µM
TGI (Malme-3M [11]; read-out: TGI): 45.5 µM
LC50 (concentration killing 50% of cells) (Malme-3M [11]; read-out: pLC50 (converted)): > 100 µM
TGI (Malme-3M [11]; read-out: pTGI (converted)): 45.7 µM
GI50 (COLO 205 [12]; read-out: GI50): 0.0581 µM
CC50 (COLO 205 [12]; [13]): > 100 µM
TGI (COLO 205 [12]; read-out: TGI): 1.91 µM
GI50 (COLO 205 [12]; read-out: pGI50 (converted)): 0.0575 µM
CC50 (COLO 205 [12]; [14]): > 100 µM
TGI (COLO 205 [12]; read-out: pTGI (converted)): 1.91 µM
GI50 (MDA-MB-435; read-out: GI50): 0.0239 µM
CC50 (MDA-MB-435; [13]): > 100 µM
TGI (MDA-MB-435; read-out: TGI): 0.13 µM
GI50 (MDA-MB-435; read-out: pGI50 (converted)): 0.024 µM
CC50 (MDA-MB-435; [14]): > 100 µM
TGI (MDA-MB-435; read-out: pTGI (converted)): 0.129 µM
